Results published in ChEMBL document CHEMBL1143122, “Novel analogs of D-e-MAPP and B13. Part 1: synthesis and evaluation as potential anticancer agents” (Bioorg Med Chem, 2008).

What follows are compounds tested on MCF7 (assay: Antiproliferative activity against human MCF7 cells after 48 hrs). Conditions: MCF7, 48 h.
Assay type: functional, cell-based

Compound | IC50 [µM]
CCCCCCCCCCCCCC(=O)N(C)[C@H](C)[C@@H](O)c1ccccc1 | > 10
CCCCCCCCCCCCNC(=O)N[C@@H](CO)[C@@H](O)c1ccc([N+](=O)[O-])cc1 | > 10
CCCCCCCCCCCCCC(=O)N(C)[C@@H](C)[C@H](O)c1ccccc1 | > 10
CCCCCCCCCCCCCC(=O)N(C)[C@@H](C)[C@@H](O)c1ccccc1 | > 10
CCCCCCCCCCCCNC(=O)N[C@@H](C)[C@H](O)c1ccccc1 | > 10
CCCCCCCCCCCCN[C@H](C)[C@@H](O)c1ccccc1 | 9
CCCCCCCCCCCCNC(=O)N[C@H](CO)[C@H](O)c1ccc([N+](=O)[O-])cc1 | > 10

The remaining lines, values ahead:

IC50 [µM] | Compound
20 | CCCCCCCCCCCCCC(=O)N[C@H](CO)[C@H](O)c1ccc(NC(=O)CCCCC[n+]2ccccc2)cc1.[Br-]
> 10 | CCCCCCCCCCCCCC(=O)N(C)[C@H](C)[C@H](O)c1ccccc1
> 10 | CCCCCCCCCCCCNC(=O)N[C@H](C)[C@@H](O)c1ccccc1
14 | CCCCCCCCCCCCCC(=O)N[C@H](CO)[C@H](O)c1ccc([N+](=O)[O-])cc1
30 | CCCCCCCCCCCCCC(=O)N[C@H](C)[C@@H](O)c1ccccc1

These compounds were tested on MCF7 (assay: Drug level in human MCF7 cells at 10 uM per 10^6 cells after 0.5 hrs). Conditions: mcf7, 0.5 h.
Assay type: ADME, cell-based
Procedure, shortened: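 MCF7 cells kept in RPMI 1640 with 10% fetal calf serum at 37 °C, 5% CO2, then treated with 10 μM analog. Intracellular analog measured over time by HPLC-MS in positive-ion MRM mode. Quantified against calibration curves made by spiking an artificial matrix with standards plus internal standard, using analyte/IS peak-area ratios and linear regression. Reported as pmol per 1×10^6 cells.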

Drug uptake [pmol] | Compound
800 | CCCCCCCCCCCCCC(=O)N[C@H](CO)[C@H](O)c1ccc(NC(=O)CCCCC[n+]2ccccc2)cc1.[Br-]
